Results from ChEMBL document CHEMBL1131110, “Deoxyadenosine bisphosphate derivatives as potent antagonists at P2Y1 receptors” (J Med Chem, 1998).
Activity calls are given as the source filed them. The rule behind the calls is not given here.

Experiments:
[1] = target: P2Y purinoceptor 1 (Meleagris gallopavo) (UniProt P49652); assay: Antagonist activity at P2Y1 receptor measured as capacity to inhibit phospholipase C stimulation elicited by 10 nM 2-MeSATP; assay type: functional
Procedure, shortened: (§1)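 The PLC assay uses [3H]inositol-labelled turkey erythrocyte ghosts (~175 μg protein) in HEPES buffer, pH 7.0, with 1 μM GTPγS. Ghosts are incubated 5 min at 30 °C with 10 nM 2-MeSATP plus graded analogue concentrations. [3H]inositol phosphates are separated by anion exchange. IC50 is the concentration inhibiting 50% of the 2-MeSATP response. Maximal inhibition is 100 minus residual stimulation at the top concentration. Each curve was run at least 3 times in duplicate or triplicate.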

[2] = target: P2Y purinoceptor 1 (Meleagris gallopavo) (UniProt P49652); assay: Agonist activity at P2Y1 receptor measured as capacity to stimulate phospholipase C in turkey erythrocyte membranes; NE=No effect; assay type: functional, cell membranes
Procedure, shortened: (§2)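 Turkey erythrocytes labelled with 2-[3H]myo-inositol in inositol-free DMEM for 18–24 h at 37 °C, 5% CO2. Ghosts made by hypotonic lysis. Labelled ghosts (~175 μg protein) incubated 5 min at 30 °C with 1 μM GTPγS and test nucleotide at pH 7.0 (HEPES, KCl, CaCl2, MgSO4, EGTA). Total [3H]inositol phosphates measured by anion-exchange chromatography. EC50 from four-parameter logistic fit. Efficacy is relative to a maximal 2-MeSATP response in the same experiment.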

P2Y purinoceptor 1 [3] = target: T1, P2Y purinoceptor 1 (Meleagris gallopavo, UniProt P49652); assay: Antagonist activity at P2Y1 receptor measured as capacity to inhibit 50% of phospholipase C stimulation elicited by 10 nM 2-MeSATP; assay type: functional
Procedure, shortened: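 Ghosts are incubated 5 min at 30 °C with 10 nM 2-MeSATP plus graded analogue concentrations. [3H]inositol phosphates are separated by anion exchange. Maximal inhibition is 100 minus residual stimulation at the top concentration. Each curve was run at least 3 times in duplicate or triplicate.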

[4] = target: P2Y purinoceptor 1 (Meleagris gallopavo) (UniProt P49652); assay: Agonist activity at P2Y1 receptor measured as capacity to stimulate phospholipase C in turkey erythrocyte membranes; assay type: functional, cell membranes; procedure, shortened: as §2
P2Y purinoceptor 1 [5] = target: T1, P2Y purinoceptor 1; assay: Agonist activity at P2Y1 receptor measured as capacity to stimulate 50% phospholipase C in turkey erythrocyte membranes; assay type: functional, cell membranes; procedure, shortened: as §2
[6] = target: P2Y purinoceptor 1 (Meleagris gallopavo) (UniProt P49652); assay: Antagonist activity at P2Y1 receptor measured as capacity to inhibit phospholipase C stimulation elicited by 10 nM 2-MeSATP; NE=No effect; assay type: functional; procedure, shortened: as §1
[7] = target: P2Y purinoceptor 1 (Meleagris gallopavo) (UniProt P49652); assay: Antagonist activity at P2Y1 receptor measured as capacity to inhibit phospholipase C stimulation elicited by 10 nM 2-MeSATP; Small inhibition at 30-100 uM; assay type: functional; conditions: filed as antagonist; procedure, shortened: as §1
[8] = target: P2Y purinoceptor 1 (Meleagris gallopavo) (UniProt P49652); assay: Antagonist activity at P2Y1 receptor measured as capacity to inhibit phospholipase C stimulation elicited by 10 nM 2-MeSATP; No effect or small inhibition; assay type: functional; procedure, shortened: as §1
[9] = target: P2Y purinoceptor 1 (Meleagris gallopavo) (UniProt P49652); assay: Agonist activity at P2Y1 receptor measured as capacity to stimulate phospholipase C in turkey erythrocyte membranes; No effect or small inhibition; assay type: functional, cell membranes; procedure, shortened: as §2

T1 sequence (P49652 whole entry): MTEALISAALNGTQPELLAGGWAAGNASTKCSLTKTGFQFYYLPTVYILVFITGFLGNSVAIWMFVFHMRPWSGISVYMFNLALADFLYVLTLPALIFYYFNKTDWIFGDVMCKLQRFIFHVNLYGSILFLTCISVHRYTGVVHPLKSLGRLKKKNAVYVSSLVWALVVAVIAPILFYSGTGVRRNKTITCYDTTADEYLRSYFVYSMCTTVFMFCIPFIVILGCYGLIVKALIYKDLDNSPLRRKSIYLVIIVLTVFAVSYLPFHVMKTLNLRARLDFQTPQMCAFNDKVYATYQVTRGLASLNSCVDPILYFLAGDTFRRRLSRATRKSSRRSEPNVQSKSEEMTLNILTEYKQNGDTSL
Sequence of P2Y purinoceptor 1 (Meleagris gallopavo) (P49652 whole entry): as above

Row | Structure (SMILES) | Max inhibition [1] [%] | Max increase [2] | IC50 (P2Y purinoceptor 1 [3]) [µM] | Max increase [4] [%] | EC50 (P2Y purinoceptor 1 [5]) [µM] | other results
1 | CSc1ncnc2c1ncn2[C@H]1C[C@H](OP(=O)(O)O)[C@@H](COP(=O)(O)O)O1 | 78 | inactive | 29.1 |  |  | 
2 | Nc1ncnc2c1ncn2[C@@H]1O[C@H](COP(=O)(O)O)[C@@H](O)[C@H]1OP(=O)(O)O | 75 |  | 8.46 | 25 | 1.37 | 
3 | Nc1ncnc2c1ncn2[C@H]1C[C@H](OP(O)(O)=S)[C@@H](COP(O)(O)=S)O1 | 91 |  | 88 | 9 |  | 
4 | O=P(O)(O)OC[C@H]1O[C@@H](n2cnc3c2ncn2ccnc32)C[C@@H]1OP(=O)(O)O |  | inactive |  |  |  | Max inhibition [6]: inactive
5 | Nc1ncnc2c1ncn2[C@H]1C[C@H](OP(=O)(O)O)[C@@H](COP(=O)(O)O)O1 | 87 |  | 5.76 | 12 | 6.26 | 
6 | Nc1ncnc2c1ncn2[C@@H]1O[C@H](COP(=O)(O)O)[C@H]2OP(=O)(O)O[C@H]21 | 73 |  |  | 43 |  | 
7 | NCCCCCCNc1ncnc2c1ncn2[C@@H]1O[C@H](COP(=O)(O)O)[C@@H](O)[C@H]1OP(=O)(O)O |  | inactive |  |  |  | Max inhibition [6]: inactive
8 | O=P(O)(O)OC[C@H]1O[C@@H](n2cnc3c(Cl)ncnc32)C[C@@H]1OP(=O)(O)O |  |  |  |  |  | Max inhibition [8]: inactive; Max increase [9]: inactive
9 | CC(C)(COP(=O)(O)OP(=O)(O)OC[C@H]1O[C@@H](n2cnc3c(N)ncnc32)[C@H](OP(=O)(O)O)[C@@H]1O)C(O)C(=O)NCCC(=O)NCCS (stereo not given in full) | 72 |  | 73 | 43 | > 100 | 
10 | Nc1ncnc2c1nc(Br)n2[C@H]1C[C@H](OP(=O)(O)O)[C@@H](COP(=O)(O)O)O1 | 100 | inactive | 36.7 |  |  | 
11 | Nc1ncnc2c1ncn2[C@@H]1O[C@H](COP(=O)(O)O)[C@H]2O[P@](=O)(O)O[C@H]21 |  |  | 12.7 |  | 40.9 | 
12 | CCCNc1ncnc2c1ncn2[C@H]1C[C@H](OP(=O)(O)O)[C@@H](COP(=O)(O)O)O1 |  | inactive |  |  |  | Max inhibition [7]: Partial antagonist
13 | Nc1nc(Cl)nc2c1ncn2[C@H]1C[C@H](OP(=O)(O)O)[C@@H](COP(=O)(O)O)O1 | 80 |  | 2.01 | 19 | 0.651 | 
14 | O=C(Nc1ncnc2c1ncn2[C@H]1C[C@H](OP(=O)(O)O)[C@@H](COP(=O)(O)O)O1)c1ccccc1 |  | inactive |  |  |  | Max inhibition [6]: inactive
15 | CSc1nc(N)c2ncn([C@H]3C[C@H](OP(=O)(O)O)[C@@H](COP(=O)(O)O)O3)c2n1 | 77 |  | 2.11 | 22 | 0.55 | 
16 | C[n+]1cnc2c(ncn2[C@H]2C[C@H](OP(=O)(O)O)[C@@H](COP(=O)(O)O)O2)c1N | 100 | inactive | 54.9 |  |  | 

Second part, led by results:

Row | Max inhibition [1] [%] | Max increase [2] | IC50 (P2Y purinoceptor 1 [3]) [µM] | Max increase [4] [%] | EC50 (P2Y purinoceptor 1 [5]) [µM] | Structure (SMILES) | other results
17 | 81 |  | 11 | 16 | 8.33 | Nc1ncnc2c1ncn2C1OC(COP(=O)(O)O)CC1OP(=O)(O)O (stereo not given) | 
18 |  | inactive |  |  |  | O=c1[nH]cnc2c1ncn2[C@H]1C[C@H](OP(=O)(O)O)[C@@H](COP(=O)(O)O)O1 | Max inhibition [7]: Partial antagonist
19 | 100 | inactive | 1.08 |  |  | CCNc1ncnc2c1ncn2[C@H]1C[C@H](OP(=O)(O)O)[C@@H](COP(=O)(O)O)O1 | 
20 |  | inactive |  |  |  | Nc1ncnc2c1ncn2C1OC(CCl)CC1OP(=O)(O)O (stereo not given) | Max inhibition [6]: inactive
21 | 50 |  | > 100 | 50 | > 100 | Nc1ncnc2c1ncn2C1O[C@H](COP(=O)(O)OP(=O)(O)OC2O[C@H](CO)[C@@H](O)[C@H]2O)[C@@H](O)[C@H]1OP(=O)(O)O (stereo not given in full) | 
22 | 70 | inactive | 46.7 |  |  | CN(C)c1ncnc2c1ncn2[C@H]1C[C@H](OP(=O)(O)O)[C@@H](COP(=O)(O)O)O1 | 
23 | 90 |  | 0.324 | 13 |  | CNc1ncnc2c1ncn2C1OC(COP(=O)(O)O)CC1OP(=O)(O)O (stereo not given) | 
24 | 65 |  | 12.4 | 35 | 12.9 | CO[C@@H]1[C@H](OP(=O)(O)O)[C@@H](COP(=O)(O)O)O[C@H]1n1cnc2c(N)ncnc21 | 
25 | 77 |  | 4.19 | 21 | 1.28 | Nc1ncnc2c1ncn2[C@@H]1O[C@H](COP(=O)(O)O)[C@@H](OP(=O)(O)O)[C@H]1O | 
